Test results from ChEMBL document CHEMBL1137814, “Bitungolides A-F, new polyketides from the Indonesian sponge Theonella cf. swinhoei” (J Nat Prod, 2002).
Activity calls are given as the source filed them. The calls are words filed in the database; no cut-off is given here.

How the values were obtained:
Homo sapiens = species on record: Homo sapiens; experiment: Inhibition of PP2A from human red blood cells
How it was run: (§1)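 PP1 (rabbit skeletal muscle) and PP2A (human red blood cells), commercial enzymes. In vitro assays run in duplicate. Compounds tested at 10 µg/mL, with tautomycin at 30 ng/mL as reference.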

[1] = Cytotoxicity against rat 3Y1 cells at 10 ug/ml by flow cytometry; type: cell-based
How it was run: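 Rat normal fibroblast 3Y1 cells grown in Dulbecco's modified MEM with 10% fetal calf serum, humidified 5% CO2. Cell-cycle progression after treatment assessed by flow cytometry.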

[2] = target: Dual specificity protein phosphatase 3 (Homo sapiens) (UniProt P51452); experiment: Inhibition of VHR expressed in Escherichia coli BL21([…])
How it was run: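 VHR dual-specificity phosphatase overexpressed in E. coli BL21(DE3). Assays run in triplicate. Compounds tested at 100 µg/mL (some at 30 µg/mL). References were tautomycin at 30 ng/mL and RK-682 at 10 µg/mL.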

3Y1 cell line = experiment: Induction of morphological changes in rat 3Y1 cells by indirect immunofluorescence technique; type: functional, cell-based
How it was run: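 3Y1 rat fibroblasts cultured in DMEM plus 10% fetal calf serum under humidified 5% CO2. Cytoskeletal changes after treatment visualized by indirect immunofluorescence microscopy.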

[3] = Inhibition of PTP-S2
How it was run: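 PTP-S2 overexpressed in E. coli BL21(DE3). Phosphatase assays run in triplicate. Compounds tested at 10 µg/mL, with tautomycin at 30 ng/mL as reference.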

brain [4] = experiment: Induction of microtubule assembly in bovine brain cells by turbidimetric assay; type: cell-based; settings: Bos taurus
How it was run: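 Turbidity assay: microtubule protein at 2.0 mg/mL in Mes buffer incubated at 37 °C. Absorbance at 350 nm followed over time.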

Oryctolagus cuniculus = species on record: Oryctolagus cuniculus; experiment: Inhibition of rabbit muscle PP1; how it was run: as §1
brain [5] = experiment: Induction of actin assembly in bovine brain cells by turbidimetric assay; type: cell-based; settings: Bos taurus

Dual specificity protein phosphatase 3 (Homo sapiens), sequence (P51452 whole entry, looked up): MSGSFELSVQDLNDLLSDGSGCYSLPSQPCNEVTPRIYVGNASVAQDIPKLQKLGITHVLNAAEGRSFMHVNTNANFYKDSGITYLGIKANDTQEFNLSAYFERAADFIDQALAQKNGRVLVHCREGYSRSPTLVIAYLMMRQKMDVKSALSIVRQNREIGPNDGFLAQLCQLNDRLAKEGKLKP

Row | Compound | Activity (Homo sapiens) | Activity [1] | Activity [2] | Activity (3Y1 cell line) | Activity [3] | Activity (brain [4]) | Activity (Oryctolagus cuniculus) | Activity (brain [5])
1 | CC[C@@H]1C=CC(=O)O[C@@H]1[C@H](C)C[C@@H](C)[C@@H](O)C[C@H](O)/C=C/C=C\c1cccc(O)c1Cl [BITUNGOLIDE D] | inactive | Active | inactive | inactive | inactive | inactive | inactive | inactive
2 | CC[C@@H]1C=CC(=O)O[C@@H]1[C@H](C)C[C@@H](C)[C@@H](O)C[C@H](O)/C=C\C=C\c1cccc(O)c1Cl [BITUNGOLIDE C] | inactive | Active | inactive | inactive | inactive | inactive | inactive | inactive
3 | CC[C@@H]1C=CC(=O)O[C@@H]1[C@H](C)C[C@@H](C)[C@@H](O)C[C@H](O)/C=C/C=C/c1ccccc1 [BITUNGOLIDE E] | inactive | Active | inactive | inactive | inactive | inactive | inactive | inactive
4 | CC[C@@H]1C=CC(=O)O[C@@H]1[C@H](C)C[C@@H](C)[C@@H](O)C[C@H](O)/C=C\C=C/c1cccc(O)c1Cl [BITUNGOLIDE A] | inactive | Active | inactive | inactive | inactive | inactive | inactive | inactive
5 | CC[C@@H]1C=CC(=O)O[C@@H]1[C@H](C)CC[C@@H](O)C[C@H](O)/C=C/C=C/c1ccccc1 [BITUNGOLIDE F] | inactive | Active | inactive | inactive | inactive | inactive | inactive | inactive
6 | CC[C@@H]1C=CC(=O)O[C@@H]1[C@H](C)C[C@@H](C)[C@@H](O)C[C@H](O)/C=C/C=C/c1cccc(O)c1Cl [BITUNGOLIDE B] | inactive | Active | inactive | inactive | inactive | inactive | inactive | inactive
